Calls of active or inactive are those of the source. The rule behind the calls is not given here.

What is called half-life is how long it takes for the measured level to halve. As usually defined, the AUC is the area under the concentration-time curve, a measure of exposure. Read a high AUC as high exposure. By Cmax is commonly meant the peak of the concentration-time curve.

The subject of series [1] is B16-F10. In words: Effect on NLRP3 expression in cytosolic luciferase-transfected mouse B16-F10 cells xenografted in C57BL/6 mouse at 25 mg/kg, ip administered thrice weekly measured after 14 days by Western blot analysis. The class given is functional, organism-based. The conditions noted are these: time 14.0 day. The method, boiled down: (§1)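 Tumors from luciferase-expressing B16-F10 grafts in C57BL/6 mice, dosed IP at 25 mg/kg thrice weekly (DMSO controls), were excised at endpoint and homogenized in sucrose/HEPES/IGEPAL lysis buffer. Lysates were western blotted and bands expressed as fold ratio over β-actin (n = 5).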
(In general: In western blotting, separated proteins are transferred to a membrane and probed.)

Series [2] deals with BMDM. Kind of series: Effect on NLRP3-ASC interaction in LPS-treated mouse BMDM cells at 1 uM incubated for 30 mins followed by ATP stimulation for 1 hr by co-immunoprecipitation based Western blot analysis. The class given is functional, cell-based. The conditions noted are these: time 90.0 min. The method, boiled down: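 BMDMs (1 × 10^7) primed with LPS 2 h, treated 1 µM compound 30 min, then ATP 1 h; lysed in HEPES/NaCl/glycerol/EDTA/0.5% Triton buffer with protease/phosphatase inhibitors; NLRP3–ASC co-immunoprecipitation, bait eluted in Laemmli buffer, western blot; representative of three independent experiments.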

A short description of series [3]: Metabolic stability in human liver microsomes assessed as intrinsic clearance measured per mg protein at 1 uM measured upto 60 mins by LC-MS/MS analysis. The class given is ADME, Microsome. The conditions noted are these: read-out: CLH. The method, boiled down:
(§2)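 Pooled human or CD-1 male mouse liver microsomes at 0.5 mg/mL with test compound 1 µM in 50 mM phosphate pH 7.4 and 3 mM MgCl2, preincubated 10 min at 37 °C. Percent parent remaining vs 0 min measured by LC-MS/MS. Cli = k/microsomal conc. × 1000; mean ± SD, n = 2.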

Series [4] deals with BMDM. In words: Effect on ASC level in LPS-treated mouse BMDM cells at 1 uM incubated for 30 mins followed by ATP stimulation for 1 hr by Hoechst staining based microscopy. The class given is functional, cell-based. The conditions noted are these: time 90.0 min. The essentials: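 BMDMs primed with LPS 1 µg/mL for 2 h, given DMSO or compound 1 µM for 30 min, then 5 mM ATP for 1 h. Cells fixed in 4% PFA, permeabilized with 0.1% Triton X-100, stained with anti-ASC overnight at 4 °C plus fluorescent secondary, nuclei Hoechst 1 µM; confocal imaging with 63× oil objective.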

Series [5] can be described thus: Metabolic stability in mouse liver microsomes assessed as half life measured per mg protein at 1 uM measured upto 60 mins by LC-MS/MS analysis. The class given is ADME, Microsome. The essentials:
as §2

A short description of series [6]: Tlast in C57BL/6 mouse at 25 mg/kg, ip measured for 0.083 to 24 hrs by LC-MS/MS analysis. The class given is ADME, organism-based. Particulars: in vivo, time 0.083-24 hrs. The method, boiled down: (§3)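 Female C57BL/6 mice, 8 weeks old, 25–30 g, given a single IP dose of 25 mg/kg. Sampling at 5 and 20 min and 1, 2, 3, 6, 8 and 24 h, 3 mice per timepoint; Li-heparin plasma from the cava vein. ACN/MeOH precipitation with diclofenac internal standard, then LC-MS/MS in ESI(−) MRM mode, range 1–2000 ng/mL. Noncompartmental analysis, linear trapezoidal AUC.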

Series [7] has as its system THP-1. Kind of series: Suppression of caspase-1 p10 expression in LPS-treated human THP-1 cells at 1 to 1000 nM incubated for 30 mins followed by ATP stimulation for 1 hr […]. The class given is functional, cell-based. The conditions noted are these: dose 1-1000 nM, time 90.0 min. In general terms: An ELISA detects its analyte on a solid surface through an enzyme-linked reagent.

The subject of series [8] is BMDM. In words: Effect on NLRC4 inflammasome activation in LPS-treated mouse BMDM cells assessed as IL-1beta release at 1 uM incubated for 30 mins followed by Salmonella typhimurium flagellin stimulation for 2 hrs by ELISA method. The class given is functional, cell-based. The conditions noted are these: time 150.0 min. The method, boiled down: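 BMDMs primed with LPS 100 ng/mL for 3 h, then compound 1 µM in serum-free medium for 30 min, then flagellin 100 ng/mL for 2 h; supernatant mouse IL-1β by ELISA.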

Series [9] deals with B16-F10. In words: Antitumor activity against cytosolic luciferase-transfected mouse B16-F10 cells xenografted in C57BL/6 mouse assessed as tumor reduction at 25 mg/kg, ip administered thrice weekly measured after 14 days by bioluminescence assay. The class given is functional, organism-based. The conditions noted are these: time 14.0 day. The method, boiled down:
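Female C57BL/6 mice aged 6–8 weeks inoculated subcutaneously with 1 × 10^6 B16-F10 cells stably expressing cytosolic luciferase. From day 5, IP dosing of 25 mg/kg thrice weekly, DMSO for controls, five mice per group. Imaging after IP D-luciferin 150 mg/kg under 2.5% isoflurane, read after 15 min. Caliper volume = π/6 × a × b². Tumors excised day 14.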

Series [10] is described as follows: Metabolic stability in mouse liver microsomes assessed as intrinsic clearance measured per mg protein at 1 uM measured upto 60 mins by LC-MS/MS analysis. The class given is ADME, Microsome. Particulars: read-out: CLH. The method, boiled down:
as §2
(In general: Liver microsomes are vesicles of endoplasmic reticulum, rich in cytochrome P450 enzymes.)

Series [11] can be described thus: AUC in C57BL/6 mouse at 25 mg/kg, ip measured for 0.083 to 24 hrs by LC-MS/MS analysis. The conditions noted are these: in vivo.
The subject of series [12] is B16-F10. Kind of series: Antiproliferative activity against LPS-treated mouse B16-F10 cells co-cultured with mouse peritoneal macrophages assessed as decrease in cell growth at 1 uM incubated for 30 mins followed by ATP stimulation for 1 hr measured after 48 hrs by cell counting method. The class given is functional, cell-based. Particulars: time 49.5 hrs. The essentials:
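Transwell co-culture (0.4 µm pores), 48 h: peritoneal macrophages from C57BL/6 mice (2 × 10^5, lower well) primed with LPS 1 µg/mL 2 h, then DMSO or compound 1 µM 30 min, then ATP 1 h; B16-F10 cells (2 × 10^3) in upper insert; tumor cells removed after 48 h and counted by image-based cytometer.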

The nature of series [13]: Metabolic stability in human liver microsomes assessed as half life measured per mg protein at 1 uM measured upto 60 mins by LC-MS/MS analysis. The class given is ADME, Microsome. The method, boiled down: as §2
Series [14] relates to THP-1. In words: Suppression of pro-IL-1beta expression in LPS-treated human THP-1 cells at 1 to 1000 nM incubated for 30 mins followed by ATP stimulation for 1 hr […]. The class given is functional, cell-based. Particulars: dose 1-1000 nM, time 90.0 min.
Series [15] is described as follows: Cmax in C57BL/6 mouse at 25 mg/kg, ip measured for 0.083 to 24 hrs by LC-MS/MS analysis. The class given is ADME, organism-based. Also on record: time upper 24 hrs, dose 25 mg/kg, time lower 0.083 hrs, route ip. Particulars: in vivo. The method, boiled down:
as §3

The subject of series [16] is Mus musculus. Kind of series: Antiinflammatory activity in LPS-induced C57BL/6 mouse assessed as reduction in IL-1beta production in peritoneal exudate at 25 mg/kg, ip pretreated for 30 mins followed by LPS induction measured after 4 hrs by ELISA method. The class given is functional, organism-based. Particulars: time 4.5 hrs. The essentials: (§4)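 C57BL/6 mice given inhibitor 25 mg/kg IP (vehicle DMSO) 30 min before IP LPS 1 mg/kg; after 4 h, peritoneal exudate and blood collected, plasma from centrifugation 1000g 15 min 4 °C; IL-1β measured by ELISA; mean ± SEM of three independent experiments.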

The subject of series [17] is B16-F10. In words: Antiproliferative activity against cytosolic luciferase-transfected mouse B16-F10 cells xenografted in C57BL/6 mouse assessed as effect on cell growth at 25 mg/kg, ip administered thrice weekly measured after 5 days. The class given is functional, organism-based. Particulars: time 5.0 day.
The test system of series [18] is B16-F10. Kind of series: Effect on cleaved caspase-1 expression in cytosolic luciferase-transfected mouse B16-F10 cells xenografted in C57BL/6 mouse at 25 mg/kg, ip administered thrice weekly measured after 14 days by Western blot analysis. The class given is functional, organism-based. Particulars: time 14.0 day. The essentials: as §1
Series [19] can be described thus: Clast in C57BL/6 mouse at 25 mg/kg, ip measured for 0.083 to 24 hrs by LC-MS/MS analysis. Particulars: in vivo, time 0.083-24 hrs. The class given is ADME, organism-based. The essentials: as §3
Series [20] concerns Mus musculus. In words: Antiinflammatory activity in LPS-induced C57BL/6 mouse assessed as reduction in IL-1beta production in plasma at 25 mg/kg, ip pretreated for 30 mins followed by LPS induction measured after 4 hrs by ELISA method. The class given is functional, organism-based. The conditions noted are these: time 4.5 hrs. The method, boiled down: as §4

As for `CC(C)[C@H](NS(=O)(=O)c1ccc([N+](=O)[O-])cc1)C(=O)Nc1c2c(cc3c1CCC3)CCC2`, the outcome in [1], in series [2], in series [4], in series [8], in series [14] and in series [17] was inactive. The outcome in [18] was inactive. The microsomal CLint at 1 µM in [3] worked out at 45.8 µL/min/mg; in series [10] it was 4.8 µL/min/mg. The half-life at 1 µM in series [5] is 4.8 h; in [13], 0.508 h. For the same molecule, in series [6], the Tlast came to 24 h. For the same molecule, the outcome in series [7], in series [9], in series [12], in series [16] and in [20] was Active. In [11], the AUC was 3880 ng/mL.hr. In series [15], this molecule gave a Cmax of 1670 ng/mL. Further, in series [19], the Clast was determined as 67 ng/mL.

Source of the values: ChEMBL document CHEMBL5380838, “Novel Aryl Sulfonamide Derivatives as NLRP3 Inflammasome Inhibitors for the Potential Treatment of Cancer” (J Med Chem, 2023).
